Consider two compounds from ChEMBL document CHEMBL2034930, “Alkylidene branched lupane derivatives: synthesis and antitumor activity” (Eur J Med Chem, 2012).

Molecules are shown by their SMILES. The source made the active and inactive calls. The rule behind the calls is not given here.

In one data set the test system is A2780. The data set is described as follows: Cytotoxicity against human A2780 cells after 96 hrs by SRB assay. As to conditions: Homo sapiens, A2780, 96 h; read-out: IC50. In kind it is functional, cell-based. In a few lines: (§1)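 Cells exposed to test compounds for 96 h, then viable cells measured by sulforhodamine B staining as a percentage of untreated controls. IC50 read from dose-response curves, averaged over at least three independent experiments. Compounds tested free and also encapsulated in soybean-lecithin liposomes extruded through a 100 nm polycarbonate membrane (hydrodynamic diameter 70-120 nm, Z-average 105 nm, encapsulation >96% by HPLC).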
(The SRB assay estimates cell density from bound dye.)

In data set [1] the test system is A549. The data set can be described thus: Induction of apoptosis in human A549 cells at 0.8 uM by acridine orange/ethidium bromide staining. In kind it is functional, cell-based.
In the next data set the test system is DLD-1. The data set is described as follows: Cytotoxicity against human DLD1 cells after 96 hrs by SRB assay. It is filed as functional, cell-based. As to conditions: Homo sapiens, DLD-1, 96 h; read-out: IC50. In a few lines:
as §1

Data set [2] can be described thus: Solubility of the compound in water. As to conditions: buffer. In kind it is physicochemical.
Another data set relates to A-431. The data set is described as follows: Cytotoxicity against human A431 cells after 96 hrs by SRB assay. In kind it is functional, cell-based. As to conditions: Homo sapiens, A-431, 96 h; read-out: IC50. In a few lines: as §1
A further data set has as its system SW-1736. The data set is described as follows: Cytotoxicity against human SW1736 cells after 96 hrs by SRB assay. It is filed as functional, cell-based. To be noted: Homo sapiens, SW-1736, 96 h; read-out: IC50. The method in brief:
as §1

Another data set deals with MCF7. The data set is described as follows: Cytotoxicity against human MCF7 cells after 96 hrs by SRB assay. As to conditions: Homo sapiens, MCF7, 96 h; read-out: IC50. In kind it is functional, cell-based. The method in brief: as §1
A further data set relates to HCT-8. The data set can be described thus: Cytotoxicity against human HCT8 cells after 96 hrs by SRB assay. In kind it is functional, cell-based. To be noted: Homo sapiens, HCT-8, 96 h; read-out: IC50. The method in brief: as §1
A further data set relates to HCT-116. The data set is described as follows: Cytotoxicity against human HCT116 cells after 96 hrs by SRB assay. As to conditions: Homo sapiens, HCT-116, 96 h; read-out: IC50. In kind it is functional, cell-based. The method in brief: as §1
In the next data set the test system is HT-29. The data set is described as follows: Cytotoxicity against human HT-29 cells after 96 hrs by SRB assay. In kind it is functional, cell-based. To be noted: Homo sapiens, HT-29, 96 h; read-out: IC50. In a few lines: as §1
The nature of data set [3]: Cytotoxicity against human Lipo cells after 96 hrs by SRB assay. As to conditions: Homo sapiens, Lipo, 96 h; read-out: IC50. In kind it is functional, cell-based. The method in brief:
as §1

In data set [4] the test system is SW480. The data set is described as follows: Cytotoxicity against human SW480 cells after 96 hrs by SRB assay. In kind it is functional, cell-based. To be noted: Homo sapiens, SW480, 96 h; read-out: IC50. In a few lines: as §1
Another data set has as its system NIH3T3. The data set can be described thus: Cytotoxicity against mouse NIH/3T3 cells after 96 hrs by SRB assay. In kind it is cell-based. To be noted: NIH3T3, 96 h. The method in brief: as §1
The test system of data set [5] is A549. The data set is described as follows: Cytotoxicity against human A549 cells after 96 hrs by SRB assay. In kind it is functional, cell-based. As to conditions: Homo sapiens, A549, 96 h; read-out: IC50. The method in brief:
as §1

The subject of data set [6] is SW480. The data set can be described thus: Induction of apoptosis in human SW480 cells assessed as DNA laddering at IC90 concentration after 24 hrs.
For another data set, the system named is 8505C. The data set is described as follows: Cytotoxicity against human 8505C cells after 96 hrs by SRB assay. As to conditions: Homo sapiens, 8505C, 96 h; read-out: IC50. In kind it is functional, cell-based. The method in brief:
as §1

Data set [7] in a line: Cytotoxicity against human A253 cells after 96 hrs by SRB assay. To be noted: Homo sapiens, A253, 96 h; read-out: IC50. In kind it is functional, cell-based. The method in brief: as §1
Data set [8] in a line: Cytotoxicity against human 518A2 cells after 96 hrs by SRB assay. In kind it is functional, cell-based. To be noted: Homo sapiens, 518A2, 96 h; read-out: IC50. The method in brief:
as §1

For a further data set, the system named is FaDu. The data set is described as follows: Cytotoxicity against human FADU cells after 96 hrs by SRB assay. To be noted: Homo sapiens, FaDu, 96 h; read-out: IC50. It is filed as functional, cell-based. In a few lines:
as §1

Data set [9] is described as follows: Chemical stability of the compound. It is filed as physicochemical.

On to `C=C1C[C@]2(C)[C@H]3CC[C@@H]4[C@H]5[C@H](C(=C)C)CC[C@]5(C(=O)O)CC[C@@]4(C)[C@]3(C)CC[C@H]2C(C)(C)C1=O`, for which the IC50 in the data set with A2780 was determined as 600 nM; with DLD-1, 400 nM; with A-431, 200 nM; with SW-1736, 400 nM; in the data set with MCF7 it was 300 nM; in the data set on HCT-8, 200 nM. Moreover, the IC50 with HCT-116 worked out at 200 nM; in the data set on HT-29 it was 400 nM; in data set [3], 600 nM; with SW480 [4] it was 400 nM; with NIH3T3, 800 nM; with A549 [5], 600 nM. The concentration for half-maximal inhibition (IC50) with 8505C was found to be 600 nM; in [7] it was 400 nM; in data set [8], 500 nM; with FaDu it was 500 nM. In addition, the result in the data set on A549 [1] and with SW480 [6] was Active. For the same compound, the solubility result in [2] is listed as “Insoluble”.
`C=C(C)[C@@H]1CC[C@]2(C(=O)OC)CC[C@]3(C)[C@H](CC[C@@H]4[C@@]5(C)C[C@@H](CN(C)C)C(=O)C(C)(C)[C@@H]5CC[C@]43C)[C@@H]12`: the solubility entry in [2] is on record as “Insoluble”. Moreover, in [9], the Stability result was “Unstable”.

In general, IC50 refers to the concentration that inhibits the measured activity by half.
